Pf Dd2 growth – P. falciparum Dd2 growth inhibitors, primary screen, SYBR Green fluorescence, single dose replicates | 72 h; stronger effect = lower value | activity change, % at 10 µM | actives 2.3% (n = 94,000); in the data active = activity change below about -80%; inconclusive = no clear call, values can overlap the other calls
IDH1 mut inh – inhibitors of IDH1 R132H reductase, primary screen, biochemical, plate reader, single point; Isocitrate dehydrogenase [NADP] cytoplasmic (Homo sapiens), O75874; diaphorase/resazurin fluorescence, 60 min; inhibition, % at 10 µM; actives 0.18% (n = 70,000); AID 624101, 2012; in the data active = inhibition above about 34%; inconclusive = no clear call, values can overlap the other calls; inactive = below about 11%
Target sequence (O75874 whole entry R132H): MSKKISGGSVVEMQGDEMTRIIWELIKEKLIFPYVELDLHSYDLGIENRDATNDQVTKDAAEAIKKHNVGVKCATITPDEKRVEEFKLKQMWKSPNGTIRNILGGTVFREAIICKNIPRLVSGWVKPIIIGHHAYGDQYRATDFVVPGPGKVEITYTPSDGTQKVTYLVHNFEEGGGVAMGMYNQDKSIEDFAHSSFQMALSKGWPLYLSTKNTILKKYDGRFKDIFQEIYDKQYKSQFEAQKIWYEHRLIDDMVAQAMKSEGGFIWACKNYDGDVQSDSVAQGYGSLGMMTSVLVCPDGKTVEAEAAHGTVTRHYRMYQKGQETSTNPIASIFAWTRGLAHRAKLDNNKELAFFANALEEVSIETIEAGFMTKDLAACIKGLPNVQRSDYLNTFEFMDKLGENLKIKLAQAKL
KDM4C inh – inhibitors of GASC-1 (KDM4C) histone demethylase, primary screen, biochemical, single concentration HTS | GST-KDM4C 2-372, H3K9me3 peptide, LANCE TR-FRET | inhibition, % at 12.5 µM | actives 0.15% (n = 96,000) | AID 720574, 2013;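 active = mean replicate inhibition above about 25%, with at least 55% of replicates also reaching it, limit read from the data, passing the limit was not always enough; inconclusive = only one of those two conditions met; inactive = neither condition met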
Target sequence (Q9H3R0 2-372 limits assumed): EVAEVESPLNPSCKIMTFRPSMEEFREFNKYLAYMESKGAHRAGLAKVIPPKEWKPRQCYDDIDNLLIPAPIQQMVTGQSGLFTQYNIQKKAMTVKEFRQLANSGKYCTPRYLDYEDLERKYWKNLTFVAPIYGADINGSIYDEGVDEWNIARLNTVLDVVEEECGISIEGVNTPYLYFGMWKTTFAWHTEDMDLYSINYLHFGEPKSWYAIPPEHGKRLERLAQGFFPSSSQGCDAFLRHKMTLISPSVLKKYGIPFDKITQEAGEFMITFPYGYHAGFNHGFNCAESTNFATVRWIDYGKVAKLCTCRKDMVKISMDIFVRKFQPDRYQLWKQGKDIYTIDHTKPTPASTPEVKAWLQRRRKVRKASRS
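System: N-terminal GST-fused human GASC-1 (KDM4C) fragment, residues 2-372; amount: enzyme final amount 10 nM; incubation: reaction 30 min RT, detection step 1 h RT; medium: HEPES buffer, pH 7.5, plus ascorbate; technique: LANCE TR-FRET, Eu antibody, ULight-streptavidin, EDTA, ex 340 nm, em 618/671 nm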
T cruzi growth-1 – T. cruzi intracellular proliferation inhibitors, primary screen, cell-based, beta-gal Tulahuen parasites, NIH3T3 host, luminescence. T. cruzi beta-gal in NIH3T3, GalScreen luminescence, 90 h. inhibition, % at 8.34 µM. AID 624255, 2012. actives 5.9% (n = 77,000);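 active = mean inhibition above about 93%, with at least 55% of replicates each passing it, limit read from the data, passing the limit was not always enough; inconclusive = only one of those two conditions holds; inactive = neither condition holds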
T cruzi growth-2 – T. cruzi intracellular proliferation inhibitors, confirmation, cell-based, NIH3T3 host, beta-gal parasite, luminescence, cherry-pick; shares compounds with T cruzi growth-1; T. cruzi beta-gal in NIH3T3, GalScreen luminescence, 90 h; inhibition, % at 8.35 µM; actives 72% (n = 5,600); AID 651739, 2012;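 active = mean replicate inhibition above about 95% and at least 55% of replicates individually reaching it, limit read from the data; inconclusive = only one of the two criteria is met; inactive = neither criterion is met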
T cruzi growth-3 – inhibitors of intracellular T. cruzi replication, confirmation, NIH3T3 host cells, beta-gal parasites, cherry-pick, set 2 | shares compounds with T cruzi growth-1 | T. cruzi beta-gal in NIH3T3, GalScreen luminescence, 90 h | inhibition, % at 2.09 µM | actives 21% (n = 5,600);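 active = mean inhibition above about 95%, with at least 55% of replicates also reaching it, limit read from the data; inconclusive = meets just one of the two conditions; inactive = meets neither condition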
3T3 cytotox – cytotoxicity in mouse NIH/3T3 fibroblasts, confirmation, cytotoxicity control for T. cruzi proliferation inhibitor project, cell-based, cherry-pick, single point; cytotoxicity (signal decrease), % at 8.35 µM; shares compounds with T cruzi growth-1; actives 14% (n = 5,600); AID 651742, 2012; NIH/3T3 viability, CellTiter-Glo ATP luminescence, 90 h;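 active = mean signal decrease across replicates above about 35% based on untreated-well scatter, with enough replicates individually passing, limit read from the data; inconclusive = no rule stated though some were filed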
NIH3T3 tox 2 – NIH/3T3 fibroblast cytotoxicity, confirmation, cytotoxicity control, cell-based, cherry-pick, single point, set 2; shares compounds with T cruzi growth-1; NIH/3T3 viability, CellTiter-Glo ATP luminescence, 90 h; inhibition, % at 24.9 µM; actives 56% (n = 5,600); AID 651744, 2012;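 active = mean loss of cell viability signal at or above a set limit, and enough replicates individually reaching it; inconclusive = meets only the mean limit or only the replicate share; inactive = meets neither condition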
Of the large screens only hits and unclear results are named; the others gave an inactive call (follow-up assays come after a bar, where shown). Most compounds without a hit are left out; they make up all but 5.8% or so of the library.

CCCC#Cc1ccc2c(c1)O[C@H](CN(C)Cc1ccccn1)[C@H](C)CN([C@@H](C)CO)S2(=O)=O	none (no result: Pf Dd2 growth)
COCC(=O)Nc1ccc2c(c1)OC[C@H](C)N(Cc1cccnc1)C[C@H](C)[C@@H](OC)CN(C)C2=O	none (no result: IDH1 mut inh, KDM4C inh, T cruzi growth-1)
O=C(C[C@@H]1CC[C@@H]2[C@H](COC[C@@H](O)CN2Cc2nccs2)O1)N1CCC(Cc2ccccc2)CC1	T cruzi growth-1 165 (no result: Pf Dd2 growth, IDH1 mut inh) | T cruzi growth-2 inactive | T cruzi growth-3 inactive | 3T3 cytotox inactive | NIH3T3 tox 2 inactive
N#C[C@@H]1[C@@H](c2ccc(C#Cc3cccnc3)cc2)[C@@H](CO)N1C(=O)C1CCCCC1	T cruzi growth-1 102.6 (no result: IDH1 mut inh) | T cruzi growth-2 inactive | T cruzi growth-3 inactive | 3T3 cytotox inactive | NIH3T3 tox 2 inactive
CC(=O)N(C)C[C@H]1[C@H](c2ccccc2)[C@@H](CO)N1C(=O)C1CCC1	T cruzi growth-1 101 (no result: IDH1 mut inh) | T cruzi growth-2 inactive | T cruzi growth-3 inactive | 3T3 cytotox inactive | NIH3T3 tox 2 inactive
Cc1noc(C)c1S(=O)(=O)Nc1ccc2c(c1)C(=O)N([C@@H](C)CO)C[C@@H](C)[C@H](CN(C)Cc1ccc(Cl)c(Cl)c1)OCCCC[C@@H](C)O2	T cruzi growth-1 inconclusive (no result: IDH1 mut inh) | T cruzi growth-2 inactive | T cruzi growth-3 104 | 3T3 cytotox 57 | NIH3T3 tox 2 105
COc1ccc(CNC(=O)C[C@@H]2C[C@H]3c4cc(NC(=O)C5CCC5)ccc4O[C@H]3[C@H](CO)O2)cc1	T cruzi growth-1 177 | T cruzi growth-2 inconclusive | T cruzi growth-3 inactive | 3T3 cytotox inactive | NIH3T3 tox 2 inactive
COCC(=O)N1[C@H](C#N)[C@H](c2ccc(C#CCC3CCCC3)cc2)[C@H]1CO	none (no result: IDH1 mut inh)
CO[C@@H]1CN(C)C(=O)c2ccc(NS(=O)(=O)c3cccc(C)c3)cc2OC[C@@H](C)N(Cc2cc(F)ccc2F)C[C@H]1C	T cruzi growth-1 98 | T cruzi growth-2 106 | T cruzi growth-3 inactive | 3T3 cytotox inactive | NIH3T3 tox 2 inactive
CN1C(=O)c2cc(NC(=O)Cc3cccs3)ccc2OC[C@@H]2O[C@@H](CC(=O)N[C@H]3CCN(Cc4ccccc4)C3)CC[C@H]21	none (no result: Pf Dd2 growth, IDH1 mut inh)
O=C(N[C@H]1CC[C@@H](CCn2cc(-c3ccccc3F)nn2)O[C@H]1CO)c1ccc2c(c1)OCO2	T cruzi growth-1 111.9 | T cruzi growth-2 inactive | T cruzi growth-3 inactive | 3T3 cytotox inactive | NIH3T3 tox 2 inactive
COc1cccc(-c2ccc3c(c2)[C@H]2[C@H](CCN2C(=O)CC2CC2)[C@H](CO)N3C)c1	none (no result: IDH1 mut inh)
Cc1ccc(-c2ccc([C@H]3[C@H]4CN(S(=O)(=O)c5cccc(C)c5)CCCCN4[C@H]3CO)cc2)cc1	none (no result: IDH1 mut inh, KDM4C inh)
C/C=C/c1ccc2c(c1)O[C@@H](CN(C)Cc1ccncc1)[C@@H](C)CN([C@H](C)CO)S2(=O)=O	T cruzi growth-1 102.9 | T cruzi growth-2 96.3 | T cruzi growth-3 inactive | 3T3 cytotox inactive | NIH3T3 tox 2 57.2
CC(=O)NC[C@H]1[C@@H](c2ccccc2)[C@H](CO)N1C(=O)Cc1cccnc1	none (no result: IDH1 mut inh)
C[C@@H]1CCCCO[C@H](CN(C)C(=O)Nc2ccc(C(F)(F)F)cc2)[C@@H](C)CN([C@H](C)CO)C(=O)c2cc(NC(=O)c3ccncc3)ccc2O1	none (no result: IDH1 mut inh, KDM4C inh)
COc1ccc(S(=O)(=O)N(C)C[C@H]2OCc3ccccc3-c3c(n(C)c4ccccc34)C(=O)N([C@H](C)CO)C[C@@H]2C)cc1	none (no result: IDH1 mut inh)
CNC[C@H]1Oc2cc(C#CCC3CCCC3)ccc2S(=O)(=O)N([C@@H](C)CO)C[C@@H]1C	T cruzi growth-1 inconclusive | T cruzi growth-2 inactive | T cruzi growth-3 inactive | 3T3 cytotox inactive | NIH3T3 tox 2 inactive
Cc1noc(C)c1NC(=O)N(C)C[C@H]1Oc2c(NS(C)(=O)=O)cccc2C(=O)N([C@H](C)CO)C[C@@H]1C	none (no result: KDM4C inh)
C[C@@H]1CCCCO[C@H](CN(C)Cc2ccccc2)[C@H](C)CN([C@H](C)CO)C(=O)c2cc(NS(=O)(=O)c3ccccc3)ccc2O1	T cruzi growth-1 101 | T cruzi growth-2 98 | T cruzi growth-3 inactive | 3T3 cytotox inactive | NIH3T3 tox 2 41
COc1cccc(-c2ccc3c(c2)[C@@H]2[C@@H](CCN2S(=O)(=O)c2ccccc2F)[C@@H](CO)N3)c1	T cruzi growth-1 inconclusive (no result: IDH1 mut inh) | T cruzi growth-2 98 | T cruzi growth-3 105 | 3T3 cytotox inactive | NIH3T3 tox 2 101
COc1ccccc1C#Cc1ccc2c(c1)O[C@H](CN(C)Cc1ccccc1)[C@H](C)CN([C@H](C)CO)S2(=O)=O	T cruzi growth-1 121 | T cruzi growth-2 104 | T cruzi growth-3 inactive | 3T3 cytotox inactive | NIH3T3 tox 2 inactive
COc1ccccc1CNC(=O)C[C@@H]1C[C@@H]2c3cc(NC(=O)Nc4ccc(C(F)(F)F)cc4)ccc3O[C@@H]2[C@H](CO)O1	T cruzi growth-1 125.4 | T cruzi growth-2 111.4 | T cruzi growth-3 inactive | 3T3 cytotox inactive | NIH3T3 tox 2 inactive
CO[C@H]1CN(C)C(=O)c2ccc(NC(=O)c3ccccc3F)cc2OC[C@@H](C)N(C)C[C@@H]1C	none (no result: IDH1 mut inh)
C[C@@H]1CCCCO[C@@H](CN(C)Cc2ccc(C(=O)O)cc2)[C@@H](C)CN([C@@H](C)CO)C(=O)c2cc(NC(=O)C3CCCCC3)ccc2O1	none
CC(=O)NC[C@@H]1[C@H](c2ccccc2)[C@H](CO)N1C(=O)Cc1cccnc1	T cruzi growth-1 inconclusive (no result: IDH1 mut inh) | T cruzi growth-2 inactive | T cruzi growth-3 inactive | 3T3 cytotox inactive | NIH3T3 tox 2 inactive
COC1=CC(=O)CC(C)C12Oc1cc(OC)cc(O)c1C2=O (centres undefined)	none (no result: Pf Dd2 growth, KDM4C inh, T cruzi growth-1)
COc1ccc(S(=O)(=O)N(C)C[C@@H]2OCCCC[C@@H](C)Oc3ccc(NC(=O)Nc4cccc5ccccc45)cc3C(=O)N([C@H](C)CO)C[C@@H]2C)cc1	none (no result: IDH1 mut inh)
Cc1ccc(S(=O)(=O)N(C)C[C@@H]2OCCCC[C@H](C)Oc3ccc(N(C)C)cc3C(=O)N([C@@H](C)CO)C[C@H]2C)cc1	T cruzi growth-1 inconclusive | T cruzi growth-2 inactive | T cruzi growth-3 inactive | 3T3 cytotox inactive | NIH3T3 tox 2 inactive
COC(=O)C[C@H]1CC[C@@H]2[C@H](COc3ccc(NS(=O)(=O)c4cccc(F)c4)cc3C(=O)N2C)O1	T cruzi growth-1 105 (no result: IDH1 mut inh) | T cruzi growth-2 inactive | T cruzi growth-3 inactive | 3T3 cytotox inactive | NIH3T3 tox 2 inactive
